This note sets out measurements from ChEMBL document CHEMBL1165887, “Structure-activity relationships of monomeric C2-aryl pyrrolo[2,1-c][1,4]benzodiazepine (PBD) antitumor agents” (J Med Chem, 2010).

Experiment [1] can be described thus: Growth inhibition of human NCI60 cells after 48 hrs by SRB assay. The format is functional. The settings on record: NCI60, 48 h; for CC50: read-out: LC50 (the source's name). In general terms: In SRB staining, fixed cells bind dye roughly in proportion to their protein.
Experiment [2] concerns Calf thymus DNA. Description: Binding affinity to calf thymus DNA assessed as change in melting temperature after 4 hrs. In kind it is nucleic-acid assay. The settings on record: Bos taurus. A digest of the protocol: (§1)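 Calf thymus DNA at a fixed 100 μM (DNAp, 50 μM bp) in pH 7.00 buffer of 10 mM NaH₂PO₄/Na₂HPO₄ and 1 mM Na₂EDTA, 1:5 ligand/DNAp ratio, DMSO ≤0.3% v/v. Mixture kept at 37 °C for the stated time, then melted while absorbance at 260 nm was monitored. Tm taken at the midpoint of the normalized profile; ΔTm = Tm(DNA+ligand) − Tm(DNA), corrected for DMSO; mean of at least three runs.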

Experiment [3] deals with Calf thymus DNA. Description: Binding affinity to calf thymus DNA assessed as change in melting temperature after 18 hrs. The format is nucleic-acid assay. The settings on record: Bos taurus. The procedure, abridged: as §1
Experiment [4] concerns K562. As to the kind of experiment: Cytotoxicity against human K562 cells after 96 hrs by alamar blue assay. The settings on record: K562, 96 h. The format is functional, cell-based. The procedure, abridged: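 K562 cells kept in RPMI with 10% fetal calf serum and 2 mM glutamine, seeded at 10⁴ cells/mL. Compounds serially diluted in DMSO and added in triplicate; exposure 96 h at 37 °C, 5% CO₂. Alamar Blue (1 μM final) then added for a further 4 h; read by fluorescence emission at 580-620 nm.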
In general terms: The colour change of resazurin is a common sign of viable cells or microbes.

Usually GI50 stands for the concentration that inhibits growth by half. Higher therefore signals less potent growth inhibition. The TGI is the concentration giving total growth inhibition. Higher therefore signals lower sensitivity of the cells. By ΔTm is commonly meant the shift of the melting midpoint relative to a reference. Usually IC50 stands for the point on the concentration scale where inhibition reaches its midpoint. Read a low IC50 as greater potency in that assay.

For the compound `CO[C@H]1Nc2c(ccc(C)c2O)C(=O)N2C=C(/C=C/C(N)=O)C[C@@H]12` [ANTHRAMYCIN METHYL ETHER], in experiment [1], the GI50 is 13 nM, the concentration for total growth inhibition (TGI) amounted to 1580 nM and the CC50 was 24.5 µM. The ΔTm in experiment [2] was 11.2 °C. Besides, the ΔTm in experiment [3] was determined as 13 °C. The compound also displayed an IC50 in experiment [4] of 8 nM.
Consider `COc1cc2c(cc1OC)C(=O)N1C=C(c3ccc(C(C)(C)C)cc3)C[C@H]1C=N2`, for which, in experiment [1], the GI50 was determined as 2 nM, net growth stopped (TGI) at 50 nM and the CC50 is 1.94 µM. In addition, in experiment [2], the ΔTm was found to be 9 °C. Also, the ΔTm in experiment [3] came to 9.2 °C. The compound further displayed an IC50 in experiment [4] of 47.8 nM.
On to `COc1cc2c(cc1OC)C(=O)N1C=C(c3cccs3)C[C@H]1C=N2`, for which, in experiment [1], the GI50 came out at 10 nM, the TGI came to 150 nM and the CC50 worked out at 0.74 µM. The ΔTm in experiment [2] was 12.7 °C. Further, in experiment [3], the ΔTm worked out at 13 °C. The compound further had an IC50 in experiment [4] of 1.1 nM.
Turning to `COc1cccc(C2=CN3C(=O)c4cc(OC)c(OC)cc4N=C[C@@H]3C2)c1`, in experiment [1], the 50% growth inhibitory concentration (GI50) came out at 11 nM, the TGI is 60 nM and the CC50 was 4.07 µM. The ΔTm in experiment [2] is 10.1 °C. In addition, the ΔTm in experiment [3] came out at 10.2 °C. In addition, in experiment [4], the half-maximal inhibitory concentration (IC50) was 0.45 nM.
Consider `COc1cc2c(cc1OC)C(=O)N1C=C(c3ccc(C(F)(F)F)cc3)C[C@H]1C=N2`, for which, in experiment [1], halving of growth (GI50) required 4 nM, the TGI stood at 30 nM and the CC50 turned out to be 1.66 µM. Besides, the ΔTm in experiment [2] stood at 11.7 °C. Moreover, the ΔTm in experiment [3] turned out to be 11.9 °C. For the same compound, the midpoint of inhibition in experiment [4], the IC50, lay at 24.3 nM.
Regarding `COc1cc2c(cc1OC)C(=O)N1C=C(c3ccc(F)cc3)C[C@H]1C=N2`, in experiment [1], it took 2 nM to inhibit growth by half (GI50), total growth inhibition (TGI) required 120 nM and the CC50 came out at 11.2 µM. The ΔTm in experiment [2] worked out at 10.4 °C. Further, the ΔTm in experiment [3] was 10.6 °C. Also, in experiment [4], the midpoint of inhibition, the IC50, lay at 1.6 nM.
Take `COc1cc2c(cc1OC)C(=O)N1C=C(c3ccc(C=O)cc3)C[C@H]1C=N2`: in experiment [1], it took 9 nM to inhibit growth by half (GI50), total growth inhibition (TGI) required 160 nM and the CC50 amounted to 15.1 µM. The ΔTm in experiment [2] worked out at 10.6 °C. The ΔTm in experiment [3] is 10.8 °C. The compound further registered an IC50 in experiment [4] of 26.3 nM.
Turning to `COc1cc2c(cc1OC)C(=O)N1C=C(c3ccc(-c4ccccc4)cc3)C[C@H]1C=N2`, in experiment [1], the GI50 stood at 8 nM, the TGI amounted to 90 nM and the CC50 came out at 3.63 µM. Also, in experiment [2], the ΔTm came out at 8.1 °C. Moreover, the ΔTm in experiment [3] is 8.4 °C. Besides, the IC50 in experiment [4] was found to be 19.6 nM.
As for `COc1cc2c(cc1OC)C(=O)N1C=C(c3cnc4ccccc4c3)C[C@H]1C=N2`, in experiment [1], the GI50 amounted to 0.1 nM, total growth inhibition (TGI) required 1 nM and the CC50 is 0.18 µM. In experiment [2], the ΔTm was determined as 18.1 °C. Also, the ΔTm in experiment [3] stood at 18.2 °C. Moreover, the IC50 in experiment [4] was determined as 8.9 nM.
Consider `COc1cc2c(cc1OC)C(=O)N1C=C(c3ccc(C)cc3)C[C@H]1C=N2`, for which, in experiment [1], the GI50 stood at 2 nM, the TGI is 180 nM and the CC50 amounted to 8.9 µM. The ΔTm in experiment [2] is 9.8 °C. Besides, in experiment [3], the ΔTm came out at 10.1 °C. In experiment [4], this compound had an IC50 of 0.28 nM.
As for `COc1cc2c(cc1OC)C(=O)N1C=C(c3ccc(C#N)cc3)C[C@H]1C=N2`, in experiment [1], halving of growth (GI50) required 3 nM, net growth stopped (TGI) at 150 nM and the CC50 was determined as 7.41 µM. The ΔTm in experiment [2] was found to be 10.9 °C. For the same compound, in experiment [3], the ΔTm came to 11 °C. The compound further showed an IC50 in experiment [4] of 19.8 nM.
Turning to `CCc1ccc(C2=CN3C(=O)c4cc(OC)c(OC)cc4N=C[C@@H]3C2)cc1`, in experiment [1], the GI50 worked out at 1 nM, net growth stopped (TGI) at 70 nM and the CC50 worked out at 4.17 µM. The ΔTm in experiment [2] is 9.4 °C. Also, the ΔTm in experiment [3] worked out at 9.7 °C. In experiment [4], this compound returned an IC50 of 79.5 nM.
`COc1cc2c(cc1OC)C(=O)N1C=C(c3ccccc3C)C[C@H]1C=N2`: in experiment [1], the GI50 came out at 12 nM, net growth stopped (TGI) at 250 nM and the CC50 stood at 10.7 µM. In experiment [2], the ΔTm was 6.8 °C. For the same compound, the ΔTm in experiment [3] was found to be 6.9 °C. Also, the IC50 in experiment [4] turned out to be 9.3 nM.
